Reference: ChEMBL document CHEMBL1152242, “Aldehydic components of cinnamon bark extract suppresses RANKL-induced osteoclastogenesis through NFATc1 downregulation” (Bioorg Med Chem, 2008)
Activity calls are given as the source filed them. The rule behind the calls is not given here.

Tests used:
[1] = Inhibition of NF-kappaB transfected in LPS-stimulated mouse RAW264.7 cells; format: cell-based
RAW264.7 [2] = assay: Inhibition of multinucleated cell formation in RANKL-stimulated mouse RAW264.7 cells at 0.5 to 2 uM after 3 days by TRAP staining; format: functional, cell-based
Method in brief: (§1)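 RAW264.7 cells in α-MEM with RANKL, with or without compound, cultured 3 days at 37 °C, 5% CO2. Fixed in acetone/citrate for 30 s, then TRAP-stained with a kit. TRAP+ cells with ≥4 nuclei scored as MNCs by light microscopy, counting four fields, repeated four times. Relative MNC number reported as mean ± SD of triplicates; ANOVA with Dunnett's test.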

RAW264.7 [3] = assay: Inhibition of bone resorption by mature osteoclast in RANKL-stimulated mouse RAW264.7 cells pretreated for 1 hr measured after 8 days; format: functional, cell-based
Method in brief: (§2)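 RAW264.7 cells pretreated with compound for 1 h, then RANKL (50 ng/ml) added on calcium phosphate apatite-coated plates. Incubated 8 days, then 5% sodium hypochlorite for 5 min, washed, dried and photographed. Total resorbed pit area (mm²) given as mean ± SD of triplicates.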

RAW264.7 [4] = assay: Inhibition of NFATc1 expression in RANKL-stimulated mouse RAW264.7 cells after 48 hrs by immunoblotting; format: functional, cell-based
Method in brief: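 RAW264.7 cells in α-MEM cultured with RANKL plus test compound for 48 h. Lysates in HEPES pH 7.8/NaCl/EDTA/MgCl2/DTT buffer with protease inhibitors, run on 8% SDS-PAGE and transferred to nitrocellulose. Blocked in 5% milk/PBS-Tween, then anti-NFATc1 primary overnight at 4 °C with GAPDH as loading control. Detected with HRP secondary and ECL.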

RAW264.7 [5] = assay: Inhibition of multinucleated cell formation in RANKL-stimulated mouse RAW264.7 cells after 3 days by TRAP staining; format: functional, cell-based; method in brief: as §1
RAW264.7 [6] = assay: Inhibition of osteoclastogenesis in RANKL-stimulated mouse RAW264.7 cells at 1 to 2 uM; format: functional, cell-based
[7] = target: T1, Nuclear factor of activated T-cells, cytoplasmic 1 (Mus musculus) (UniProt O88942); assay: Inhibition of NFATc1 pathway in RANKL-stimulated mouse RAW264.7 cells at 1 to 2 uM; format: cell-based
T1 sequence (whole entry): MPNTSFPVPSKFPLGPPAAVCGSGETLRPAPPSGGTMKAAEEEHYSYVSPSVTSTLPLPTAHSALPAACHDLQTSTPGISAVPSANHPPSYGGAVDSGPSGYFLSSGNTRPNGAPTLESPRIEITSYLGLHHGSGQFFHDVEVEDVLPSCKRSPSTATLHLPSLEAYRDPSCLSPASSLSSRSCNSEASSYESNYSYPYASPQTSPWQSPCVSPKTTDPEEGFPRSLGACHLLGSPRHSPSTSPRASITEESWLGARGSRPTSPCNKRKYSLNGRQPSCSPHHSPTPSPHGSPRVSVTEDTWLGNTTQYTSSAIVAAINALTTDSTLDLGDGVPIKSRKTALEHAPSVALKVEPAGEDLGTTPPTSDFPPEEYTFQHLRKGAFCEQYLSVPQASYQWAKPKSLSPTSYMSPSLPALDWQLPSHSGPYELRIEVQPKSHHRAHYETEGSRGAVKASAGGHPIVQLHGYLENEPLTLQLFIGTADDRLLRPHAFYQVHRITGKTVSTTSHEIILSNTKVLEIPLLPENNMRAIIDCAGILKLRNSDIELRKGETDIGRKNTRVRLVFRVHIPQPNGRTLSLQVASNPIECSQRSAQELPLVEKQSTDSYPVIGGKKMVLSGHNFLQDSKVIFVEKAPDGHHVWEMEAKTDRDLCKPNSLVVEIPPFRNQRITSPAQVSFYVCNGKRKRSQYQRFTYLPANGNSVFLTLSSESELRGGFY

RAW264.7 [8] = assay: Inhibition of bone resorption by mature osteoclast in RANKL-stimulated mouse RAW264.7 cells at 2 uM pretreated for 1 hr measured after 8 days; format: functional; method in brief: as §2
RAW264.7 [9] = assay: Inhibition of NF-kappaB activation transfected in RANKL-stimulated mouse RAW264.7 cells at 1 to 2 uM; format: cell-based

SMILES	IC50 [1]	Activity (RAW264.7 [2])	Activity (RAW264.7 [3])	Activity (RAW264.7 [4])	Activity (RAW264.7 [5])	Activity (RAW264.7 [6])	Activity [7]	inhibition at 2 µM (RAW264.7 [8])	Activity (RAW264.7 [9])
O=C/C=C/c1ccccc1 [CINNAMALDEHYDE]	43 µM	Active	Active	Active	–	–	–	–	–
O=C(O)/C=C/c1ccccc1	–	–	–	–	inactive	–	–	–	–
COc1ccccc1/C=C/C=O	31 µM	Active	Active	Active	–	Active	Active	95%	inactive
OC/C=C/c1ccccc1	–	–	–	–	inactive	–	–	–	–
